Like-named read-outs stand apart in the source and are kept apart here.
Assays:
[1] = test system: 5637 (bladder cancer) cells; assay: Crystal violet assay, 5637; assay type: cell-based, Human; details: read-out: IC50 5637, 96 h
Procedure, shortened: (§1)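 Crystal violet assay after 24 h preincubation. Adherent cells grown in RPMI with 10% heat-inactivated FBS and penicillin/streptomycin at 37 °C, 5% CO2; MCF-7 medium also had 1 mM sodium pyruvate and 1% nonessential amino acids. Seeding was 1.0 × 10^3 cells/well, or 250 cells/well for LCLC-103H. 20 mM DMF stocks were diluted 1000-fold in medium with 10% FCS for 96 h exposure. Bound dye was redissolved in 70% ethanol and read at 570 nm.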

[2] = test system: 5637-oxo oxoplatin-resistant cells; assay: Crystal violet assay, 5637-oxo; assay type: cell-based, Human; details: for Resistance factor 5637-oxo: 5637-oxo versus 5637; for IC50: read-out: IC50 5637-oxo, crystal violet, 96 h, oxoplatin-resistant line
Procedure, shortened: (§2)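 Resistant sublines were derived in-house by weekly exposure to rising oxoplatin concentrations over several months. Cells grew as adherent cultures in RPMI with 10% heat-inactivated FBS and penicillin/streptomycin at 37 °C, 5% CO2. After seeding at 1.0 × 10^3 cells/well and 24 h preincubation, cells had 96 h exposure to 20 mM DMF stocks diluted 1000-fold in medium. Crystal violet was redissolved in 70% ethanol and read at 570 nm.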

[3] = test system: SISO (cervical cancer) cells; assay: Crystal violet assay, SISO; assay type: cell-based, Human; details: read-out: IC50 SISO, 96 h
Procedure, shortened: as §1

[4] = test system: SISO-oxo oxoplatin-resistant cells; assay: Crystal violet assay, SISO-oxo; assay type: cell-based, Human; details: for Resistance factor SISO-oxo: SISO-oxo versus SISO; for IC50: read-out: IC50 SISO-oxo, crystal violet, 96 h, oxoplatin-resistant line
Procedure, shortened: as §2

[5] = test system: KYSE70 (esophagus cancer) cells; assay: Crystal violet assay, KYSE70; assay type: cell-based, Human; details: read-out: IC50 KYSE70, 96 h
Procedure, shortened: as §1

[6] = test system: KYSE70-oxo oxoplatin-resistant cells; assay: Crystal violet assay, KYSE70-oxo; assay type: cell-based, Human; details: for Resistance factor KYSE70-oxo: KYSE70-oxo versus KYSE70; for IC50: read-out: IC50 KYSE70-oxo, crystal violet, 96 h, oxoplatin-resistant line
Procedure, shortened: as §2

[7] = test system: LCLC-103H (lung cancer) cells; details: read-out: IC50 LCLC-103H; crystal violet; cited from earlier work
[8] = test system: A-427 (lung cancer) cells; details: read-out: IC50 A-427; crystal violet; cited from earlier work
[9] = test system: RT-4 (bladder cancer) cells; details: read-out: IC50 RT-4; crystal violet; cited from earlier work
[10] = test system: DAN-G (pancreatic cancer) cells; details: read-out: IC50 DAN-G; crystal violet; cited from earlier work
[11] = test system: SW480 (colon carcinoma) cells; assay: MTT assay, SW480 cells; assay type: cell-based, Human; details: read-out: IC50 SW480, 96 h exposure
Procedure, shortened: (§3)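 Cells were kept in MEM with 10% heat-inactivated FBS, 1 mM pyruvate, 4 mM L-glutamine and 1% NEAA at 37 °C, 5% CO2. Seeding by trypsinization was SW480 2.5 × 103 and A2780 5.0 × 10^3 cells/well, with 24 h preincubation and 96 h exposure to serial dilutions. MTT was added for 4 h, formazan dissolved in DMSO, and read at 550 nm (reference 690 nm). IC50 was interpolated from T/C curves using ≥3 experiments, ≥6 replicates each.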

[12] = test system: A2780 (ovarian carcinoma) cells; assay: MTT assay, A2780 cells; assay type: cell-based, Human; details: read-out: IC50 A2780, 96 h exposure
Procedure, shortened: as §3

[13] = mononuclear analogue; cited from earlier work
[14] = test system: A2780 (ovarian carcinoma) cells; details: read-out: IC50 A2780; cited from earlier work
[15] = n-octanol/water partition coefficient, shake flask method; assay type: physicochemical; details: values of the aqua complexes
Procedure, shortened: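 Partition was measured by the shake-flask method. For the octanol phase, UV/vis was read at each complex's absorption maximum against n-octanol standards from 1 to 100 μM. For the aqueous phase, ruthenium was measured by ICP-MS (101Ru and 102Ru) with external calibration from 1 to 30 ppb. These samples were prepared in 5% HNO3 with 1 ppb 185Re as internal standard.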

[16] = test system: guanosine 5′-monophosphate (GMP); assay: Nucleotide binding by 1H and 31P NMR, GMP; details: ratio complex/nucleotide
[17] = test system: adenosine 5′-monophosphate (AMP); assay: Nucleotide binding by 1H and 31P NMR, AMP; details: ratio complex/nucleotide
[18] = test system: cytidine 5′-monophosphate (CMP); assay: Nucleotide binding by 1H and 31P NMR, CMP
[19] = test system: thymidine 5′-monophosphate (TMP); assay: Nucleotide binding by 1H and 31P NMR, TMP
[20] = test system: uridine 5′-monophosphate (UMP); assay: Nucleotide binding by 1H and 31P NMR, UMP
[21] = test system: LCLC-103H (lung cancer) cells; assay: Crystal violet assay, LCLC-103H; assay type: cell-based, Human; details: read-out: IC50 LCLC-103H, 96 h
Procedure, shortened: as §1

[22] = test system: A-427 (lung cancer) cells; assay: Crystal violet assay, A-427; assay type: cell-based, Human; details: read-out: IC50 A-427, 96 h
Procedure, shortened: as §1

[23] = test system: RT-4 (bladder cancer) cells; assay: Crystal violet assay, RT-4; assay type: cell-based, Human; details: read-out: IC50 RT-4, 96 h
Procedure, shortened: as §1

[24] = test system: MCF-7 (breast cancer) cells; assay: Crystal violet assay, MCF-7; assay type: cell-based, Human; details: read-out: IC50 MCF-7, 96 h
Procedure, shortened: as §1

[25] = test system: DAN-G (pancreatic cancer) cells; assay: Crystal violet assay, DAN-G; assay type: cell-based, Human; details: read-out: IC50 DAN-G, 96 h
Procedure, shortened: as §1

Structure (SMILES) | IC50 [1] [µM] | Resistance factor 5637-oxo [2] | IC50 [2] [µM] | IC50 [3] [µM] | Resistance factor SISO-oxo [4] | IC50 [4] [µM] | IC50 [5] [µM] | Resistance factor KYSE70-oxo [6] | IC50 [6] [µM] | IC50 [11] [µM] | IC50 [12] [µM] | log Poct/water ICP-MS [15] | log Poct/water UV/vis [15] | other results
N.N.[Cl][Pt][Cl] [cisplatin] | 0.37 ± 0.01 | 2.9 | 1.1 ± 0.4 | 0.28 ± 0.04 | 2.1 | 0.58 ± 0.08 | 0.72 ± 0.11 | 2.4 | 1.7 ± 0.4 | – | – | – | – | IC50 [7]: 0.9 ± 0.19 µM; IC50 [8]: 1.96 ± 0.54 µM; IC50 [9]: 1.61 ± 0.16 µM; IC50 [10]: 0.73 ± 0.34 µM
CCCn1ccc(=O)c([O-])c1C.Cc1ccc(C(C)C)cc1.[Cl-].[Ru+2] [compound 7, chlorido[2-methyl-3-(oxo-κO)-1-propyl-4(1H)-pyridinonato-κO4](η^6-p-cymene)ruthenium(II)] | – | – | – | – | – | – | – | – | – | 42 ± 1 | 88 ± 12 | – | – | –
Cc1ccc(C(C)C)cc1.Cc1occc(=O)c1[O-].[Cl-].[Ru+2] [[RuCl(cym)(mal)] 8, chlorido(maltolato-κO^2)(η^6-p-cymene)ruthenium(II)] | – | – | – | – | – | – | – | – | – | > 100 | – | – | – | pKa values [13]: 9.23; IC50 [14]: > 100 µM
Cc1c([O-])c(=O)ccn1CCCCCCCCn1ccc(=O)c([O-])c1C.Cc1ccc(C(C)C)cc1.Cc1ccc(C(C)C)cc1.[Cl-].[Cl-].[Ru+2].[Ru+2] [5c, 1,8-Bis{chlorido[3-(oxo-κO)-2-methyl-4(1H)-pyridinonato-κO4](η ^6-p-cymene)ruthenium}octane] | – | – | – | – | – | – | – | – | – | 2.5 ± 0.2 | 5.7 ± 0.5 | −1.28 | −1.23 | formation of GMP adducts [16]: proceeded rapidly and quantitatively up to a ratio of 2:1; formation of AMP adducts [17]: proceeded rapidly and quantitatively up to a ratio of 2:1; reaction with CMP [18]: no reaction was observed; reaction with TMP [19]: no reaction was observed; reaction with UMP [20]: no reaction was observed
Cc1c([O-])c(=O)ccn1CCn1ccc(=O)c([O-])c1C.Cc1ccc(C(C)C)cc1.Cc1ccc(C(C)C)cc1.[Cl-].[Cl-].[Ru+2].[Ru+2] [1c, 1,2-Bis{chlorido[3-(oxo-κO)-2-methyl-4(1H)-pyridinonato-κO4](η ^6-p-cymene)ruthenium(II)}ethane] | – | – | – | – | – | – | – | – | – | 76 ± 4 | 84 ± 3 | −1.42 | −1.42 | –
N.N.[Cl-].[Cl-].[OH-].[OH-].[Pt+4] [oxoplatin] | 3.1 ± 1.5 | 3.4 | 10.6 ± 1.3 | 1.7 ± 0.4 | 3.1 | 5.2 ± 0.9 | 4.2 ± 2.8 | 2.1 | 8.8 ± 5.2 | – | – | – | – | IC50 [21]: 17.2 ± 5.1 µM; IC50 [22]: 13 ± 2.7 µM; IC50 [23]: 26 ± 8 µM; IC50 [24]: 5.5 ± 1.1 µM; IC50 [25]: 11.8 ± 3.2 µM

From publication PMC2819033 (Journal of medicinal chemistry, 2009)
